Laboratory results published in ChEMBL document CHEMBL1275524, “Activities of antifungal agents against yeasts and filamentous fungi: assessment according to the methodology of the European Committee on Antimicrobial Susceptibility Testing” (2008).
In brackets after ≈: the same amount, converted by molar mass.

Legend:
Penicillium sp. = assay: Antifungal activity against Penicillium species; format: functional
Scedosporium apiospermum [1] = assay: Antifungal activity against Scedosporium apiospermum; format: functional
In short: (§1)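 Broth microdilution following the EUCAST reference procedure for spore-forming moulds, in flat-bottom plates with RPMI 1640 plus 2% glucose. Inoculum was 2 × 10^5 to 5 × 10^5 CFU/ml. MICs were read visually at 24 and 48 h as 100% growth reduction versus a drug-free control for polyenes and azoles. MEC was used for caspofungin. Tests were run in duplicate and repeated twice.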

Mucor = assay: Antifungal activity against Mucor species by EUCAST method; format: functional
Aspergillus niger = assay: Antifungal activity against Aspergillus niger by EUCAST method; format: functional
Candida parapsilosis = assay: Antifungal activity against Candida parapsilosis; format: functional; conditions: Lodderomyces parapsilosis
In short: (§2)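 Broth microdilution in flat-bottom plates in RPMI 1640 with 2% glucose; inoculum 0.5 × 105 to 2.5 × 10^5 CFU/ml. MICs were read spectrophotometrically at 24 h. AMB endpoint: ≥90% growth reduction vs drug-free control well. Azole and CPF endpoint: 50% reduction in optical density. MFC was taken as the lowest concentration giving 99% killing.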

[2] = Antifungal activity against Rhinocladiella aquaspersa by EUCAST method; format: functional
In short: (§3)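 Dematiaceous fungi were tested by the EUCAST spore-forming mold reference procedure: flat-bottom microdilution plates, RPMI 1640 plus 2% glucose, inoculum 2 × 105 to 5 × 10^5 CFU/ml. Endpoints were read visually at 24 and 48 h. Polyenes and azoles: 100% growth reduction vs drug-free control. CPF: minimum effective concentration. Run in duplicate and repeated twice.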

Curvularia australiensis = assay: Antifungal activity against Bipolaris australiensis; format: functional; in short: as §3
Saccharomyces cerevisiae [3] = assay: Antifungal activity against Saccharomyces cerevisiae; format: functional
In short: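 Broth microdilution following EUCAST for fermentative yeasts, in flat-bottom plates with RPMI 1640 plus 2% glucose. Inoculum was 0.5 × 10^5 to 2.5 × 10^5 CFU/ml. End points were read spectrophotometrically at 24 h: ≥90% growth reduction versus a drug-free control for amphotericin B, and 50% OD reduction for azoles and caspofungin. MFC was the lowest concentration giving 99% killing.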

Candida albicans [4] = assay: Antifungal activity against Candida albicans by EUCAST method; format: functional; in short: as §2
Candida albicans [5] = assay: Antifungal activity against Candida albicans; format: functional; in short: as §2
Cunninghamella [6] = assay: Antifungal activity against Cunninghamella species by EUCAST method; format: functional
Mucor hiemalis = assay: Antifungal activity against Mucor hiemalis by EUCAST method; format: functional
Sporothrix schenckii [7] = assay: Antifungal activity against Sporothrix schenckii by EUCAST method; format: functional; in short: as §1
Talaromyces marneffei = assay: Antifungal activity against Penicillium marneffei; format: functional
Aspergillus terreus [8] = assay: Antifungal activity against Aspergillus terreus by EUCAST method; format: functional
Fusarium solani [9] = assay: Antifungal activity against Fusarium solani by EUCAST method; format: functional
Candida tropicalis = assay: Antifungal activity against Candida tropicalis by EUCAST method; format: functional; in short: as §2
Lichtheimia corymbifera = assay: Antifungal activity against Absidia corymbifera; format: functional
Saccharomyces cerevisiae [10] = assay: Antifungal activity against Saccharomyces cerevisiae by EUCAST method; format: functional
In short: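 EUCAST broth microdilution for yeasts in flat-bottom plates, RPMI 1640 with 2% glucose, inoculum 0.5 × 105 to 2.5 × 10^5 CFU/ml. […] MFC is the lowest concentration giving 99% killing.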

[11] = system: Meyerozyma guilliermondii; assay: Antifungal activity against Candida guilliermondii; format: functional; in short: as §2
[12] = Antifungal activity against Cryptococcus neoformans var. neoformans; format: functional; conditions: Cryptococcus deneoformans
In short: (§4)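 EUCAST yeast microdilution, modified for nonfermentative yeasts: plates were sealed and agitated at 350 rpm and 30°C for 48 h.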

Fusarium solani [13] = assay: Antifungal activity against Fusarium solani; format: functional
Scedosporium apiospermum [14] = assay: Antifungal activity against Scedosporium apiospermum by EUCAST method; format: functional; in short: as §1
Clavispora lusitaniae = assay: Antifungal activity against Candida lusitaniae by EUCAST method; format: functional; in short: as §2
Aspergillus flavus = assay: Antifungal activity against Aspergillus flavus by EUCAST method; format: functional
Cryptococcus gattii = assay: Antifungal activity against Cryptococcus neoformans var. gattii by EUCAST method; format: functional, Cryptococcus bacillisporus; in short: as §4
Rhizopus arrhizus = assay: Antifungal activity against Rhizopus oryzae by EUCAST method; format: functional; in short: as §1
Cunninghamella [15] = assay: Antifungal activity against Cunninghamella species; format: functional
Rhizopus = assay: Antifungal activity against Rhizopus species; format: functional; in short: as §1
Sporothrix schenckii [16] = assay: Antifungal activity against Sporothrix schenckii; format: functional; in short: as §1
Trichosporon asahii = assay: Antifungal activity against Trichosporon asahii; format: functional
In short: (§5)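 Nonfermentative yeasts were tested by the EUCAST microdilution recommendations with one change: plates were sealed and agitated at 350 rpm and 30°C for 48 h.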

Aspergillus terreus [17] = assay: Antifungal activity against Aspergillus terreus; format: functional
Geotrichum candidum = assay: Antifungal activity against Geotrichum candidum by EUCAST method; format: functional
Aspergillus fumigatus = assay: Antifungal activity against Aspergillus fumigatus by EUCAST method; format: functional
Trichosporon inkin = assay: Antifungal activity against Trichosporon inkin by EUCAST method; format: functional; in short: as §5
Nakaseomyces glabratus = assay: Antifungal activity against Candida glabrata; format: functional; in short: as §2

`C[C@@H]1[C@H](O)[C@@H](C)/C=C/C=C/C=C/C=C/C=C/C=C/C=C/[C@H](O[C@@H]2O[C@H](C)[C@@H](O)[C@H](N)[C@@H]2O)C[C@@H]2O[C@](O)(C[C@@H](O)C[C@@H](O)[C@H](O)CC[C@@H](O)C[C@@H](O)CC(=O)O[C@H]1C)C[C@H](O)[C@H]2C(=O)O` [AMPHOTERICIN B] gave an MFC (Penicillium sp.) greater than 4 mg/L, an MFC (Scedosporium apiospermum [1]) greater than 8 mg/L and an MIC (Mucor) of 0.73 mg/L (≈ 0.79 µM). For the same compound, the MIC (Aspergillus niger) was 1 mg/L (≈ 1.08 µM), the MFC (Candida parapsilosis) was 4 mg/L (≈ 4.33 µM) and the MIC [2] was 1 mg/L (≈ 1.08 µM). The MFC (Curvularia australiensis) was 1 mg/L (≈ 1.08 µM), the MFC (Saccharomyces cerevisiae [3]) was greater than 4 mg/L and the MIC (Candida albicans [4]) was 0.12 mg/L (≈ 0.13 µM). The MFC (Candida albicans [5]) was 2 mg/L (≈ 2.16 µM), the MIC (Cunninghamella [6]) was 2.25 mg/L (≈ 2.43 µM) and the MIC (Mucor hiemalis) was 0.86 mg/L (≈ 0.931 µM). For the same compound, the MIC (Sporothrix schenckii [7]) was 2.5 mg/L (≈ 2.71 µM), the MFC (Talaromyces marneffei) was greater than 4 mg/L and the MIC (Aspergillus terreus [8]) was 2.82 mg/L (≈ 3.05 µM). For the same compound, the MIC (Fusarium solani [9]) was 1 mg/L (≈ 1.08 µM), the MIC (Candida tropicalis) was 0.38 mg/L (≈ 0.411 µM) and the MFC (Lichtheimia corymbifera) was 1 mg/L (≈ 1.08 µM). The MIC (Saccharomyces cerevisiae [10]) was 0.66 mg/L (≈ 0.714 µM), the MFC [11] was 2 mg/L (≈ 2.16 µM) and the MFC [12] was 1 mg/L (≈ 1.08 µM). It also gave an MFC (Fusarium solani [13]) greater than 8 mg/L, an MIC (Scedosporium apiospermum [14]) of 2.66 mg/L (≈ 2.88 µM) and an MIC (Clavispora lusitaniae) of 1.16 mg/L (≈ 1.26 µM). It also gave an MIC (Aspergillus flavus) of 1.51 mg/L (≈ 1.63 µM), an MIC (Cryptococcus gattii) of 0.66 mg/L (≈ 0.714 µM) and an MIC (Rhizopus arrhizus) of 3 mg/L (≈ 3.25 µM). The MFC (Cunninghamella [15]) was greater than 8 mg/L, the MFC (Rhizopus) was 2 mg/L (≈ 2.16 µM) and the MFC (Sporothrix schenckii [16]) was greater than 8 mg/L. It also gave an MFC (Trichosporon asahii) of 4 mg/L (≈ 4.33 µM), an MFC (Aspergillus terreus [17]) greater than 4 mg/L and an MIC (Geotrichum candidum) of 1.5 mg/L (≈ 1.62 µM). For the same compound, the MIC (Aspergillus fumigatus) was 0.69 mg/L (≈ 0.747 µM), the MIC (Trichosporon inkin) was 0.5 mg/L (≈ 0.541 µM) and the MFC (Nakaseomyces glabratus) was 0.5 mg/L (≈ 0.541 µM).
